L major viab = Leishmania major promastigote growth inhibition. Leishmania major promastigotes, resazurin fluorescence viability. inhibition, % at 10 µM. hit rate 9% among 200,000;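 further: promastigotes grown with compound for 44 hours at 28 °C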
PKD1 inh = blocks activity of human protein kinase D1; hit rate 0.056% among 200,000; inhibition, % (no concentration beside the values); PKD1 kinase fluorescence polarization assay; Q15139
Target sequence (Q15139 whole entry, looked up): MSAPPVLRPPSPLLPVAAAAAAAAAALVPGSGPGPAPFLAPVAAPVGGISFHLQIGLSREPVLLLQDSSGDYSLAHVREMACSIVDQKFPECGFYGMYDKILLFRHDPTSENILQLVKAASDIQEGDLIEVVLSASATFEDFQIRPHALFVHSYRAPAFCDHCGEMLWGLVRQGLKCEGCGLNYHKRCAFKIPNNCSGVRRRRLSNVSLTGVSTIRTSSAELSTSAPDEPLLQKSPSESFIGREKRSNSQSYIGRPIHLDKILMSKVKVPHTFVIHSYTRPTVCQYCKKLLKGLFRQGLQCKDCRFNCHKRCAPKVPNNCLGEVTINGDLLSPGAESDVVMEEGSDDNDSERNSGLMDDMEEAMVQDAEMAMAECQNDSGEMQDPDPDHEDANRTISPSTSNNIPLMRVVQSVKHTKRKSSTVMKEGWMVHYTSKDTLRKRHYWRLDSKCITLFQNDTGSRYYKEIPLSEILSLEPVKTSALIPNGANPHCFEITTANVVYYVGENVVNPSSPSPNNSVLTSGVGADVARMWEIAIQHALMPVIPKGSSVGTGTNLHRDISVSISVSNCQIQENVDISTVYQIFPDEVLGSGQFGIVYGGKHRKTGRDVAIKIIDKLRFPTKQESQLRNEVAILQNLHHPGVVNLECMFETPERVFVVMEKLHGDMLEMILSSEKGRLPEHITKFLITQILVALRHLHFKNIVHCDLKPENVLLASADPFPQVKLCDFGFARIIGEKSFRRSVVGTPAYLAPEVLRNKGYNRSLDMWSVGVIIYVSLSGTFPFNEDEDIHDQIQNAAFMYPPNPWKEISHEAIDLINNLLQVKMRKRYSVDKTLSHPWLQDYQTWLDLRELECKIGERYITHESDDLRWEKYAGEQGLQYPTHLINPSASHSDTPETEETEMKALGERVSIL
GSH bead fluor = GSH bead compound fluorescence profile | hit rate 0.25% among 190,000 | AID 1776 | fluorescence (KMESF) at 10 µM | GSH beads flow cytometry, compound fluorescence 488/530 nm; stronger effect = higher value; in the data active means fluorescence above about 89;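 further: glutathione beads carrying GST-tagged Bcl family fusion proteins plus one bare bead set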
Avidin fluor = compound fluoresces at 488/530 nm on avidin beads | AID 1775 | compound fluorescence 488/530 nm, flow cytometry; stronger effect = higher value | hit rate 0.38% among 220,000 | fluorescence (KMESF) at 10 µM; in the data active means fluorescence above about 47
ABCG2 inh = inhibitors of human ABCG2 transporter, ABCB1 counter-screen | Q9UNQ0 | IgMXP3 cells, JC-1 efflux, flow cytometry | inhibition, % at 6.6 µM | hit rate 0.1% among 190,000;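 active means inhibition above 80%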
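Test system: IgMXP3 (ABCG2) plus far-red-tagged CCRF-Adr (ABCB1) cells. Reagent: JC-1 dye as substrate. Timing: 10 min exposure at 25 °C with rotation, no wash. Measured by: flow cytometric JC-1 green MFI at 530 nm. Read-out: percent efflux inhibition, scaled nicardipine 100% to DMSO 0%. Control set: nicardipine and DMSO wells.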
ABCB1 inh = inhibitors of human ABCB1 transporter, ABCG2 counter-screen; P08183; CCRF-Adr cells, JC-1 efflux, flow cytometry; inhibition, % at 6.6 µM; hit rate 0.067% among 190,000; AID 1326; in the data active means inhibition above about 40%;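 further: higher value means more JC-1 retained so stronger ABCB1 efflux block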
Of the large screens only hits and unclear results are named; the others gave an inactive call. This excerpt belongs to a sample that is enriched for hits. Unless noted, no stated cut-off is given here; in the data, active means inhibition above about 50%; inactive means the rest.

CCOc1ccccc1OCCn1ncc2ccc(OC)c(OC)c2c1=O	none
Cc1nc([N+](=O)[O-])c(Sc2nc3ccccc3n2C)n1Cc1ccccc1	L major viab 96
CC(=O)Nc1ccc(S(=O)(=O)N2CCSC2c2ccc(Cl)cc2)cc1 (centres undefined)	GSH bead fluor 265
COc1cccc(-c2nc(CCl)cs2)c1OC	none
CC(C)C(=O)Nc1ccc(N2CCCC2)c(Cl)c1	none
N=C1C(c2nc3ccccc3s2)=C(O)CN1CCCO	none
Cc1nc2cc(C(=O)N3CCc4ccccc43)ccc2n1-c1ccc(F)c(F)c1	none
CCc1c(-c2ccccc2)nc2sc3c(c2c1N)CCCC3	none (no result: L major viab, PKD1 inh, GSH bead fluor, ABCG2 inh, ABCB1 inh)
CCCN(CC(=O)Nc1ccccc1C)C(=O)CCl	L major viab 52.6
CCOC(=O)c1cnn2c1[nH]c(=O)c1ccccc12	Avidin fluor 96
Cc1ccccc1-c1nc(Cc2ccccc2)no1	none
Cc1cc(/C=C2\SC(N)=NC2=O)c(C)n1-c1ccc(F)cc1	none
CC(C)CC1C2C(=O)N(c3ccccc3)C(=O)C2ON1c1ccccc1 (centres undefined)	none (no result: L major viab, PKD1 inh, GSH bead fluor, ABCG2 inh, ABCB1 inh)
CC(=O)c1cnc(Nc2cccc(C)c2)s1	none
CC1CCC2(CC1)NC(=O)N(CC(=O)N1CCc3ccccc3C1)C2=O (centres undefined)	none
CN(C)CCCCCCCCCCC(=O)/C=N/O	L major viab 99.4 (no result: GSH bead fluor, Avidin fluor, ABCG2 inh, ABCB1 inh)
CS(=O)(=O)N(Cc1ccccc1)c1ccc(C(=O)NCc2ccccc2)cc1	none (no result: Avidin fluor)
CCc1ccc(N2C(=O)C3C4CCC(C4=C(C)C)C3C2=O)cc1 (centres undefined)	none
COc1ccc(/C=C(/NC(=O)/C=C/c2ccccc2)C(=O)NCCCCCC(=O)O)cc1	none (no result: L major viab, PKD1 inh, GSH bead fluor, ABCG2 inh, ABCB1 inh)
CCOC(=O)C1(CCc2ccccc2)CCN(Cc2c(O)cccc2OC)CC1	L major viab 91.4
CCOc1ccccc1OCCCOc1ccc(C)cc1Cl	none
O=C(c1cn(-c2ccccc2)nc1-c1ccc(F)cc1)N1CCOCC1	none
O=C1S/C(=C\c2ccc(N3CCOCC3)o2)C(=O)N1Cc1ccc(F)cc1	ABCG2 inh 106.7
CCOc1ccc2nc(N/C(N)=N/C(=S)Nc3cccc(C)c3)nc(C)c2c1	L major viab 59.6
COc1ccccc1NC(=S)N(Cc1cccnc1)Cc1ccco1	none
COc1cccc(C(=O)COc2ccccc2-c2ccccc2)c1	L major viab 53
COc1cccc2[nH]c3c(N4CCC(C)CC4)ncnc3c12	L major viab 94.0
S=C(Nc1ccccn1)c1ccccn1	L major viab 98.4
CCN1CCN(CCOc2cccc(Oc3ccccc3)c2)CC1	L major viab 95
CCn1c2ccccc2c2cc(NC(=O)Cc3ccc(S(=O)(=O)N4CCOCC4)s3)ccc21	L major viab 81
Cc1ccc(-n2ncc(Br)c(Br)c2=O)cc1	L major viab 100
CC(=O)NC(=S)Nc1sc2c(c1C(N)=O)CCC(C)C2 (centres undefined)	none
Cc1ccc(C(=O)COC(=O)c2cccc(NC(=O)c3ccc([N+](=O)[O-])cc3[N+](=O)[O-])c2)cc1	L major viab 92
CC(C)c1csc(CN2CCC(CO)(Cc3cccc(F)c3)CC2)n1	none
COCCCn1c(=S)[nH]c2sc3c(c2c1=O)CCCS3	none
Cc1ccc2c(c1)[nH]c1c(N3CCN(Cc4ccccc4)CC3)ncnc12	L major viab 96.7
O=C1NC(=S)S/C1=C/c1ccc(N2CCOCC2)o1	none
COC(=O)[C@H](Cc1ccccc1)NC(=O)N1CCN(c2ccc(F)cc2)CC1	none (no result: L major viab, PKD1 inh, GSH bead fluor, ABCG2 inh, ABCB1 inh)
CN(C)/C=N/S(=O)(=O)c1ccc(Cl)c(Cl)c1	none (no result: L major viab, PKD1 inh, GSH bead fluor, ABCG2 inh, ABCB1 inh)
COc1ccc(OCCCC(=O)NCC(C)C)cc1	none
O=C(C1CCCO1)N1CCN(Cc2c(O)ccc3ccccc23)CC1 (centres undefined)	Avidin fluor 61
CN(CC(=O)Nc1ccc(N2CCOCC2)cc1)CC(=O)Nc1ccc(Cl)cc1[N+](=O)[O-]	none
O=[N+]([O-])c1cc(CN2CCN(c3cccc(C(F)(F)F)c3)CC2)c2cccnc2c1O	L major viab 99
Cc1ccc(C(=O)c2sc(Nc3ccccc3)c(C#N)c2N)cc1	L major viab 74.5
CCN(CCNC(=O)Nc1ccc(Cl)cc1)c1ccccc1	L major viab 96.5
c1ccc(Nc2nc(N3CCOCC3)nc(N3CCOCC3)n2)cc1	none
CN(C)Cc1c(-c2ccc(Cl)cc2)nc2ccc(Cl)cn12	L major viab 68
CCCCCOC(=O)CCN1C(=O)/C(=C2\SC(=S)N(CCC(=O)OCCCCC)C2=O)SC1=S	none (no result: L major viab, PKD1 inh, GSH bead fluor, ABCG2 inh, ABCB1 inh)
Oc1cccc(/C=N/Nc2ncnc3c2ncn3Cc2ccccc2)c1	L major viab 66
Cc1ccc(C(c2nnnn2Cc2cccs2)N2CCN(Cc3ccc4c(c3)OCO4)CC2)cc1 (centres undefined)	L major viab 78.0
CN1/C(=C\C(=O)c2ccccc2Cl)c2ccccc2CC1(C)C	L major viab 70.3
Cc1cccc(C)c1NC1=C(Cl)C(=O)OC1OC(C)C (centres undefined)	L major viab 50
CC1C/C(=C/c2cccn2C)C(=O)/C(=C/c2cccn2C)C1 (centres undefined)	L major viab 86
S=C(Sc1ccc(Cl)cc1)Sc1ccc(Cl)cc1	none (no result: L major viab, PKD1 inh, GSH bead fluor, ABCG2 inh, ABCB1 inh)
Cc1ccc2nc(N/N=C/c3ccco3)cc(C)c2c1	L major viab 62
CC(C)Oc1ccc(-c2nc(NCC3CCCO3)c3ccccc3n2)cc1 (centres undefined)	none (no result: L major viab, PKD1 inh, GSH bead fluor, ABCG2 inh, ABCB1 inh)
CC(C)COC(=O)c1cc(-c2ccc(/C=N/n3cnnc3)o2)ccc1Cl	none
Cc1ccc(C)c(OCCn2cc(/C=C(\C#N)C(=O)NCc3ccco3)c3ccccc32)c1	L major viab 65.4
O=C(OCCN1CCCCC1)c1ccc(Cl)cc1	none
Cc1ccc(OCC(O)CN2CCN(Cc3ccc4c(c3)OCO4)CC2)c(C)c1 (centres undefined)	L major viab 87
CCCCN1CC(O)=C(c2nc3ccccc3s2)C1=N	Avidin fluor 110
COc1ccc(OC)c(S(=O)(=O)N2CCc3ccccc32)c1	L major viab 95
c1ccc2c(c1)CCN(c1ncnc3c1[nH]c1ccccc13)C2	none (no result: L major viab, PKD1 inh)
CCNc1nc(NCC)nc(N/N=C/c2ccc(Br)cc2)n1	L major viab 50.4
CCOC(=O)C1=C(N)OC(CCl)=C(C#N)C1c1ccsc1 (centres undefined)	L major viab 57
